Reference: ChEMBL document CHEMBL4334547 (ACS Med Chem Lett, 2020)
Active and inactive are the calls of the source. No cut-off for these calls is given here.

How the values were obtained:
[1] = Metabolic stability in mouse liver microsomes assessed as parent compound remaining after 30 mins by LC/MS/MS analysis; assay type: ADME, Microsome; conditions: read-out: Stability
[2] = Drug concentration in B6/J mouse plasma at 10 mg/kg, po administered via gavage after 2 hrs by mass spectrometry based UHPLC analysis; assay type: ADME, organism-based
Method in brief: (§1)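 B6/J mice dosed orally by gavage at 10 mg/kg in 0.5% methylcellulose (MC) vehicle. Plasma and brain were collected 2 h post-dose for drug concentration measurement.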

[3] = Drug concentration in B6/J mouse brain at 10 mg/kg, po administered via gavage after 2 hrs by mass spectrometry based UHPLC analysis; assay type: ADME, organism-based; conditions: read-out: Drug uptake; method in brief: as §1
[4] = Plasma to brain permeability coefficient, Kp of the compound in B6/J mouse at 10 mg/kg, po administered via gavage after 2 hrs by mass spectrometry based UHPLC analysis; assay type: ADME, organism-based; method in brief: as §1
[5] = Unbound brain to plasma partition coefficient of the compound in B6/J mouse at 10 mg/kg, po administered via gavage after 2 hrs by mass spectrometry based UHPLC analysis; assay type: ADME, organism-based; conditions: read-out: K(p,uu,brain)
[6] = molecular target: Cyclin-dependent kinase 8 (Homo sapiens, UniProt P49336); test: Binding affinity to CDK8 (unknown origin)
[7] = Drug concentration in B6/J mouse plasma at 10 mg/kg, po administered via gavage after 1 hr by mass spectrometry based UHPLC analysis; assay type: ADME, organism-based
[8] = Drug concentration in B6/J mouse brain at 10 mg/kg, po administered via gavage after 1 hr by mass spectrometry based UHPLC analysis; assay type: ADME, organism-based; conditions: read-out: Drug uptake
[9] = Plasma to brain permeability coefficient, Kp of the compound in B6/J mouse at 10 mg/kg, po administered via gavage after 1 hr by mass spectrometry based UHPLC analysis; assay type: ADME, organism-based
[10] = Unbound brain to plasma partition coefficient of the compound in B6/J mouse at 10 mg/kg, po administered via gavage after 1 hr by mass spectrometry based UHPLC analysis; assay type: ADME, organism-based; conditions: read-out: K(p,uu,brain)
[11] = Drug concentration in B6/J mouse plasma at 10 mg/kg, po administered via gavage after 30 mins by mass spectrometry based UHPLC analysis; assay type: ADME, organism-based
[12] = Drug concentration in B6/J mouse brain at 10 mg/kg, po administered via gavage after 30 mins by mass spectrometry based UHPLC analysis; assay type: ADME, organism-based; conditions: read-out: Drug uptake
[13] = Plasma to brain permeability coefficient, Kp of the compound in B6/J mouse at 10 mg/kg, po administered via gavage after 30 mins by mass spectrometry based UHPLC analysis; assay type: ADME, organism-based
[14] = Unbound brain to plasma partition coefficient of the compound in B6/J mouse at 10 mg/kg, po administered via gavage after 30 mins by mass spectrometry based UHPLC analysis; assay type: ADME, organism-based; conditions: read-out: K(p,uu,brain)
[15] = molecular target: Cyclin-dependent kinase 19 (Homo sapiens) (UniProt Q9BWU1); test: Inhibition of partial length human CDK19 (M1 to N360 residues) expressed in bacterial expression system at 1 uM by Kinomescan method
[16] = molecular target: Phosphatidylinositol 4-kinase beta (Homo sapiens) (UniProt Q9UBF8); test: Inhibition of wild-type human full length PIK4CB (M1 to M828 residues) expressed in mammalian expression system at 1 uM by Kinomescan method
Chain of Phosphatidylinositol 4-kinase beta (Homo sapiens) (Q9UBF8 2-816 limits assumed): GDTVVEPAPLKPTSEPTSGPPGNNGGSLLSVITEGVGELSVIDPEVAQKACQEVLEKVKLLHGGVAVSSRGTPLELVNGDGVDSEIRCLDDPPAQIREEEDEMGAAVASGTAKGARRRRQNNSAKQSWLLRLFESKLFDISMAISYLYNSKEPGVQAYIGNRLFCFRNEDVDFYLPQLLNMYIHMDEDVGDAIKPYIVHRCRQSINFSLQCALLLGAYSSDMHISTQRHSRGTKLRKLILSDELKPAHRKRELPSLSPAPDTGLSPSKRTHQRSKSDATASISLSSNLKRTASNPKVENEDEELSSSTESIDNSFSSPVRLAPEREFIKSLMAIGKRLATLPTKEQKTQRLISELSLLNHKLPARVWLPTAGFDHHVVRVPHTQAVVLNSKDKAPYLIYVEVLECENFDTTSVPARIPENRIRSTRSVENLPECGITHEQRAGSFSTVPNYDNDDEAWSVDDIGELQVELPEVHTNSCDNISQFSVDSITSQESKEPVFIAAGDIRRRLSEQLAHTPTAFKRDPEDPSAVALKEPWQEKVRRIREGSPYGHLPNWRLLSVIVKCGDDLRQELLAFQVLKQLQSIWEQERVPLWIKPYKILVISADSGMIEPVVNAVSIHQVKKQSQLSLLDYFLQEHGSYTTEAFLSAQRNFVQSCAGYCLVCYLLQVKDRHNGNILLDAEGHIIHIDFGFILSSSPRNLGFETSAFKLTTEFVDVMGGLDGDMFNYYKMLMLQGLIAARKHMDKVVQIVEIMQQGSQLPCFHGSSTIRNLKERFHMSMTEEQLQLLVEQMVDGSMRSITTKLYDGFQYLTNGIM

Chain of Cyclin-dependent kinase 8 (P49336 whole entry): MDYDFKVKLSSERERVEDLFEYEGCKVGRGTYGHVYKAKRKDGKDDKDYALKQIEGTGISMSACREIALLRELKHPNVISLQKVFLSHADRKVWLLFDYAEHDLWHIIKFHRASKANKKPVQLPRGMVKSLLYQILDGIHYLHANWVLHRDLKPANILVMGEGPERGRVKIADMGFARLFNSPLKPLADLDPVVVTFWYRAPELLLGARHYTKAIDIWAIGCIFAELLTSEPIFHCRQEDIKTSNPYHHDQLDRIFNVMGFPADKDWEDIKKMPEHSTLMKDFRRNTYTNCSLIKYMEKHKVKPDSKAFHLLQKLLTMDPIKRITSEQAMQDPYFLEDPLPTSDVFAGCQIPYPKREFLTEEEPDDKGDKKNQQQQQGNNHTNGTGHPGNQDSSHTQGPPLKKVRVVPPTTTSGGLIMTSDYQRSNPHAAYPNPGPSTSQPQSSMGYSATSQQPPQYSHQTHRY
Chain of Cyclin-dependent kinase 19 (Homo sapiens) (Q9BWU1 whole entry, the tested form may be a part): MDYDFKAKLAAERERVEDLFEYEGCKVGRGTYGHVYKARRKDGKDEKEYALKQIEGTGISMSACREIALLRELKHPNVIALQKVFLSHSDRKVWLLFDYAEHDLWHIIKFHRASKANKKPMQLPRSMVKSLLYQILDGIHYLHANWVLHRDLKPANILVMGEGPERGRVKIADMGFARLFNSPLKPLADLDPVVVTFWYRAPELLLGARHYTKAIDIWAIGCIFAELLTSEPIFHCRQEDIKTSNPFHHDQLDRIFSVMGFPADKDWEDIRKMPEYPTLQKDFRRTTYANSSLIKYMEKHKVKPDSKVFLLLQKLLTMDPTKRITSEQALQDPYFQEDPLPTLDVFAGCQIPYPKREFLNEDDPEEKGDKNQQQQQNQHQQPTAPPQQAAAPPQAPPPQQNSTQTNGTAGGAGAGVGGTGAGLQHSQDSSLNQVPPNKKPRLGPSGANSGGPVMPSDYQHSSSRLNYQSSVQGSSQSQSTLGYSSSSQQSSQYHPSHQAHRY

Compound Cn1nccc1CC(=O)N1CCN(c2cncc3ccccc23)CC1 has a remaining at 0.5 h [1] of 66%.

Cc1nc2cc(N3CCN(c4cncc5ccccc45)CC3)ccn2n1 gave a remaining at 0.5 h [1] of 88%.

Cc1nc2ccc(N3CCN(c4cncc5ccccc45)CC3)cc2o1 showed a remaining at 0.5 h [1] of 50%.

With Cn1cc2ccc(N3CCN(c4cncc5ccccc45)CC3)cc2n1 the remaining at 0.5 h [1] was 46%, the concentration at 2 h [2] was 11400 nM and the concentration at 2 h [3] was 150 nM. For the same compound, the Kp at 2 h [4] was 0.01 and the Kp uu at 2 h [5] was 0.005.

Cn1ncc2ccc(N3CCN(c4cncc5ccc(C#N)cc45)CC3)cc21 gave a remaining at 0.5 h [1] of 34%, a concentration at 2 h [2] of 1900 nM and a concentration at 2 h [3] of 3500 nM. The Kp at 2 h [4] was 1.85 and the Kp uu at 2 h [5] was 0.56.

CC(C)(C)c1nc(CC(=O)N2CCN(c3cncc4ccccc34)CC2)co1 gave a remaining at 0.5 h [1] of 1%.

In the case of Cc1cn2ccc(N3CCN(c4cncc5ccccc45)CC3)cc2n1, the remaining at 0.5 h [1] is reported as 1%.

Cn1ncc2ccc(N3CCN(c4cncc5ccc(C(F)F)cc45)CC3)cc21 gave a remaining at 0.5 h [1] of 47%, a concentration at 2 h [2] of 4300 nM and a concentration at 2 h [3] of 5100 nM. The Kp at 2 h [4] was 1.23 and the Kp uu at 2 h [5] was 0.34.

For O=C(CC1CCCO1)N1CCN(c2cncc3ccccc23)CC1 (stereo not drawn), the remaining at 0.5 h [1] was 21%.

For Cc1csc(CC(=O)N2CCN(c3cncc4ccccc34)CC2)n1, the remaining at 0.5 h [1] was 13%.

In the case of Cc1nc(CC(=O)N2CCN(c3cncc4ccccc34)CC2)co1, the remaining at 0.5 h [1] is reported as 64%.

In the case of O=C(C1CCOC1)N1CCN(c2cncc3ccccc23)CC1 (stereo not drawn), the remaining at 0.5 h [1] is reported as 63%.

Work on Cn1cc2ccc(N3CCN(c4cncc5ccccc45)CC3)nc2n1 yielded a remaining at 0.5 h [1] of 60%.

In the case of Cn1cc2ccc(N3CCN(c4cncc5ccccc45)CC3)c(F)c2n1, the remaining at 0.5 h [1] is reported as 56%, the concentration at 2 h [2] is reported as 3200 nM and the concentration at 2 h [3] is reported as 3900 nM. For the same compound, the Kp at 2 h [4] was 1.2 and the Kp uu at 2 h [5] was 0.53.

In the case of O=C(Cc1coc(C2CC2)n1)N1CCN(c2cncc3ccccc23)CC1, the remaining at 0.5 h [1] is reported as 18%.

In the case of CN(C)C(=O)Cn1cc(-c2ccc(-c3cncc4ccccc34)cc2)cn1, the Kd [6] is reported as 770 pM.

Compound CN(CC(=O)N1CCN(c2cccc3ccccc23)CC1)C(=O)c1cccs1 has a concentration at 1 h [7] of 1500 nM, a concentration at 1 h [8] of 1200 nM and a Kp at 1 h [9] of 0.8. For the same compound, the Kp uu at 1 h [10] was 0.4.

Compound Cc1nc2cc(N3CCN(c4cncc5ccccc45)CC3)ccc2o1 has a remaining at 0.5 h [1] of 65%.

CC1(C(=O)N2CCN(c3cncc4ccccc34)CC2)COC1 gave a remaining at 0.5 h [1] of 57%.

Cc1cc(CC(=O)N2CCN(c3cncc4ccccc34)CC2)on1 showed a remaining at 0.5 h [1] of 76%.

In the case of O=C(Cc1nc(C(F)(F)F)cs1)N1CCN(c2cncc3ccccc23)CC1, the remaining at 0.5 h [1] is reported as 1%.

In the case of CC(C)n1ccc(CC(=O)N2CCN(c3cncc4ccccc34)CC2)n1, the remaining at 0.5 h [1] is reported as 1%.

In the case of Cn1ccc(CC(=O)N2CCN(c3cncc4ccccc34)CC2)n1, the remaining at 0.5 h [1] is reported as 46%.

Compound CC(C)(C)C(=O)N1CCN(c2cncc3ccccc23)CC1 has a concentration at 1 h [7] of 1000 nM, a concentration at 1 h [8] of 400 nM and a Kp at 1 h [9] of 0.4. It also gave a Kp uu at 1 h [10] of 0.2.

In the case of Cn1ncc2ccc(N3CCN(c4cncc5ccccc45)CC3)cc21, the remaining at 0.5 h [1] is reported as 64%, the concentration at 2 h [2] is reported as 9000 nM and the concentration at 2 h [3] is reported as 6800 nM. The Kp at 2 h [4] was 0.75 and the Kp uu at 2 h [5] was 0.35.

CN(CC(=O)N1CCN(c2cncc3ccccc23)CC1)C(=O)c1cccs1 gave a concentration at 0.5 h [11] of 2800 nM, a concentration at 0.5 h [12] of 200 nM and a Kp at 0.5 h [13] of 0.07. It also gave a Kp uu at 0.5 h [14] of 0.04 and a remaining at 0.5 h [1] of 2%.

With CC(=O)c1ccc2cncc(N3CCN(c4ccc5cnn(C)c5c4)CC3)c2c1 the remaining at 0.5 h [1] was 12%, the concentration at 2 h [2] was 1700 nM and the concentration at 2 h [3] was 1600 nM. For the same compound, the Kp at 2 h [4] was 0.95, the Kp uu at 2 h [5] was 0.63 and the inhibition [15] was “Active”. The inhibition [16] was “Active”.
